Compound activity: PubChem BioAssay, several laboratories
ABCG2 block: inhibitors of human ABCG2 transporter, ABCB1 counter-screen | inhibition, % at 6.6 µM | IgMXP3 cells, JC-1 efflux, flow cytometry | actives 0.1% (n = 190,000) | AID 1325;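 active = inhibition above 80%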
Target sequence (Q9UNQ0 whole entry, looked up): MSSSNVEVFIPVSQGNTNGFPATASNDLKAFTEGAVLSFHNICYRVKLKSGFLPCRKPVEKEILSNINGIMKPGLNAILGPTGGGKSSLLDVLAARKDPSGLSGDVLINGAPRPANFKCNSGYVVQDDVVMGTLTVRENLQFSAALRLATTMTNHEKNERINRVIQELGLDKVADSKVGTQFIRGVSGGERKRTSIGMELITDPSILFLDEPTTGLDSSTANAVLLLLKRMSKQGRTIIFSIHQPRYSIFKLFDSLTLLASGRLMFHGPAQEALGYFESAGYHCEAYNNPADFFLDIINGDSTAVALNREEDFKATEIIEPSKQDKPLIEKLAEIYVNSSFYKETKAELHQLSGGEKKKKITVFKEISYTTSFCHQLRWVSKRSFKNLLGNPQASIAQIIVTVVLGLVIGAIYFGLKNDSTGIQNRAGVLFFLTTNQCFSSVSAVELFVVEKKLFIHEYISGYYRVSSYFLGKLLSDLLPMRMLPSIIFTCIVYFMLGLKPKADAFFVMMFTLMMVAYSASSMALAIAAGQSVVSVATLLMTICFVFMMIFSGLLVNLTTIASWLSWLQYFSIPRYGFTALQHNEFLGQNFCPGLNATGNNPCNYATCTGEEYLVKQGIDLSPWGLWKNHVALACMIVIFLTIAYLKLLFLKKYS
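Measure – % inhibition of efflux relative to nicardipine and DMSO · Test system – ABCG2 IgMXP3 and barcoded ABCB1 CCRF-Adr cell mix · Control set – nicardipine as high control, DMSO as low control · Compound – one concentration, 6.6 µM final · Signal – flow cytometry of retained JC-1 fluorescence · Timing – 10 min exposure at 25 °C with rotation, no wash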
ABCB1 block: human ABCB1 inhibition, ABCG2 as counter-screen; actives 0.067% (n = 190,000); P08183; CCRF-Adr cells, JC-1 efflux, flow cytometry; inhibition, % at 6.6 µM; in the data active = inhibition above about 40%;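 note: higher value means more JC-1 retained so stronger ABCB1 efflux block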
RAM network inh: yeast RAM network inhibition; S. cerevisiae dse1pr::URA3 reporter, 5-FOA growth OD615, 2 d; analog-sensitive cbk1-as2 kinase mutant strain; inhibition, % at 50 µM; actives 1.8% (n = 190,000); AID 868;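 active = inhibition above a set limit, 3 SD over mean compound inhibition, cut at about 8.4% in these data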;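 note: inhibition rescues growth on 5-FOA so higher OD means more RAM inhibition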
Arbovirus anti: antivirals against arbovirus infection; arbovirus infection cell-based antiviral screen; inhibition, % at 10 µM; actives 0.37% (n = 200,000); in the data active = inhibition above about 30%
Hits are given with their value. Only some compounds are listed: those with a hit (about 2.3% of all), similar ones and a draw of the others.

`O=C(CSc1ncn[nH]1)Nc1nc(-c2ccccc2)ns1` gave ABCG2 block inactive, ABCB1 block inactive, RAM network inh inactive and Arbovirus anti 41.
`Cc1cc(NC(=O)COc2ccc(Cl)cc2Cl)n(-c2ccccc2)n1` gave ABCG2 block inactive, ABCB1 block inactive, RAM network inh 8.6 and Arbovirus anti inactive.
CCOC(=O)Cc1nnc(NC(=O)c2ccccc2OCC)s1 was read as ABCG2 block inactive, ABCB1 block inactive, RAM network inh inactive and Arbovirus anti 78.
`COc1ccc(Cl)cc1C(=O)N(Cc1nc(-c2cccc(C)c2)no1)C(C)C` gave ABCG2 block inactive, ABCB1 block inactive, RAM network inh inactive and Arbovirus anti inactive.
CC(C)C(NC(=O)C12CC3CC(CC(C3)C1)C2)C(=O)N/N=C/C1=C(N2CCOCC2)C(=C\c2cccc([N+](=O)[O-])c2)/CC1 (stereo not drawn) was read as ABCG2 block inactive, ABCB1 block inactive, RAM network inh 9.6 and Arbovirus anti inactive.
`COc1ccc(N(C)C(=S)Oc2ccc(C(=O)Nc3ccccc3)cc2)cc1` gave ABCG2 block inactive, ABCB1 block inactive, RAM network inh inactive and Arbovirus anti inactive.
`Nc1[nH]nc2nc(NCc3ccccc3)c3c(c12)CCN(Cc1ccccc1)C3` gave ABCG2 block inactive, ABCB1 block inactive, RAM network inh inactive and Arbovirus anti 49.
`COc1ccc(O[C@H]2C=C[C@@H](c3ccccc3)O[C@@H]2COC(=O)CC/C(C)=N/O[C@@H](C)c2cn([C@H](CO)Cc3ccccc3)nn2)cc1` gave ABCG2 block inactive, ABCB1 block inactive, RAM network inh 10.6 and Arbovirus anti inactive.
CCOC(=O)Cc1nnc(NC(=O)c2ccccc2OC)s1 was read as ABCG2 block inactive, ABCB1 block inactive, RAM network inh inactive and Arbovirus anti inactive.
COC(=O)CN1C(=S)N(c2ccc(Cl)cc2)C(=O)C1CC(=O)Nc1ccccc1 (stereo not drawn) was read as ABCG2 block inactive, ABCB1 block inactive, RAM network inh inactive and Arbovirus anti inactive.
Screening COc1ccccc1N(CC(O)COc1ccccc1)S(=O)(=O)c1ccccc1 (stereo not drawn) returned ABCG2 block inactive, ABCB1 block inactive, RAM network inh inactive and Arbovirus anti inactive.
For C/C(=N\NC(=O)c1c(Cl)c(C)nn1C)c1ccc(NC(=O)c2ccncc2)cc1 the results were ABCG2 block inactive, ABCB1 block inactive, RAM network inh inactive and Arbovirus anti 41.
`CCN(CC)S(=O)(=O)c1cc(NS(=O)(=O)c2cccc(Cl)c2Cl)ccc1C` gave ABCG2 block inactive, ABCB1 block inactive, RAM network inh 10 and Arbovirus anti inactive.
CCOC(=O)c1c(-c2cccs2)csc1NC(C)=O was read as ABCG2 block inactive, ABCB1 block inactive, RAM network inh inactive and Arbovirus anti inactive.
For Cc1cc(C)cc(NC(=S)NCCCO)c1 the results were ABCG2 block inactive, ABCB1 block inactive, RAM network inh inactive and Arbovirus anti inactive.
`CCOC(=O)c1c(-c2cccs2)csc1NC(=O)CSc1ncn[nH]1` gave ABCG2 block inactive, ABCB1 block inactive, RAM network inh 9.4 and Arbovirus anti inactive.
For Cc1nc(SCc2ccccc2F)c2cnn(-c3ccccc3)c2n1 the results were ABCG2 block inactive, ABCB1 block inactive, RAM network inh 11 and Arbovirus anti inactive.
For Cc1ccc2nc(-c3ccc(Br)o3)oc(=O)c2c1 the results were ABCG2 block inactive, ABCB1 block inactive, RAM network inh inactive and Arbovirus anti 37.3.
CCOc1cc(C(=O)Nc2ccc3c4c(cccc24)C(=O)N3CC)cc(OCC)c1OCC was read as ABCG2 block inactive, ABCB1 block inactive, RAM network inh inactive and Arbovirus anti inactive.
O=C(NCc1ccc(F)cc1)c1c2c(nc3ccccc13)CCN(Cc1ccccc1)C2 was read as ABCG2 block inactive, ABCB1 block inactive, RAM network inh inactive and Arbovirus anti inactive.
`COc1cc(Sc2ccc(C)cc2)c(OC)cc1N` gave ABCG2 block inactive, ABCB1 block inactive, RAM network inh 11 and Arbovirus anti inactive.
`OCCCNc1nc(-c2ccc(Cl)cc2)nnc1-c1ccc(Br)cc1` gave ABCG2 block inactive, ABCB1 block inactive, RAM network inh inactive and Arbovirus anti inactive.
Screening CCOc1ccccc1N(CC(=O)Nc1cccnc1)S(=O)(=O)c1ccc(C)cc1 returned ABCG2 block inactive, ABCB1 block inactive, RAM network inh inactive and Arbovirus anti inactive.
O=S(=O)(c1ccccc1)c1cccc(S(=O)(=O)N2CCCCC2)c1 was read as ABCG2 block inactive, ABCB1 block inactive, RAM network inh inactive and Arbovirus anti inactive.
`COc1ccc(CNC(=O)COC(=O)Cc2ccc(Cl)cc2Cl)cc1` gave ABCG2 block inactive, ABCB1 block inactive, RAM network inh 11 and Arbovirus anti inactive.
C=C(C)COc1ccc(-c2ncncc2Oc2ccc(OC)cc2)c(O)c1 was read as ABCG2 block inactive, ABCB1 block inactive, RAM network inh inactive and Arbovirus anti inactive.
`CC(C)c1ccc(SCc2noc(C(=O)NCC3CCCO3)c2C(=O)O)cc1` (stereo not drawn) gave ABCG2 block inactive, ABCB1 block inactive, RAM network inh inactive and Arbovirus anti inactive.
`COC(=O)CSc1ccc2c(N)c(C(=O)OC)sc2c1` gave ABCG2 block inactive, ABCB1 block inactive, RAM network inh inactive and Arbovirus anti inactive.
For CC1CCCN(C(=O)N2c3ccccc3Sc3ccccc32)C1 (stereo not drawn) the results were ABCG2 block inactive, ABCB1 block inactive, RAM network inh 10 and Arbovirus anti inactive.
`CC(=O)N1Cc2cc(N)ccc2Oc2ccccc21` gave ABCG2 block inactive, ABCB1 block inactive, RAM network inh inactive and Arbovirus anti inactive.
`COC(=O)c1cc(NC(=O)N2c3ccccc3Sc3ccccc32)cc(C(=O)OC)c1` gave ABCG2 block inactive, ABCB1 block inactive, RAM network inh 9.8 and Arbovirus anti inactive.
Screening Cc1ccc(SCc2ccc(C(=O)Nc3cccc([N+](=O)[O-])c3)cc2)cc1 returned ABCG2 block inactive, ABCB1 block inactive, RAM network inh 9.6 and Arbovirus anti inactive.
Screening O=C(CSc1ncn[nH]1)Nc1ccccc1C(=O)O returned ABCG2 block inactive, ABCB1 block inactive, RAM network inh inactive and Arbovirus anti inactive.
`CCOC(=O)CNc1nc(C(C)(C)C)nc2c1nnn2Cc1ccccc1Cl` gave ABCG2 block inactive, ABCB1 block inactive, RAM network inh 10 and Arbovirus anti inactive.
Screening O=C(COC(=O)CCC(NC(=O)OCc1ccccc1)C(=O)OCC(=O)Nc1ccccc1)Nc1ccccc1 (stereo not drawn) returned ABCG2 block inactive, ABCB1 block inactive, RAM network inh 10.0 and Arbovirus anti inactive.
CN(c1cccc(NC(=O)COc2ccc(Cl)cc2Cl)c1)S(C)(=O)=O was read as ABCG2 block inactive, ABCB1 block inactive, RAM network inh 8.8 and Arbovirus anti inactive.
